CHO parental Ca: signal in parental CHO cells, OX1R antagonist counter-screen | parental CHO-K1, ATP-induced calcium, Fluo-8 fluorescence | inhibition, % at 5.6 µM | 330,000 tested, 0.63% active | AID 463079;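 active means inhibition above that plate's mean sample inhibition plus 3 SD, cut at about 26% in these data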;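 further: 0% = ATP-challenged DMSO wells and 100% = DMSO wells without ATP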
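Material: Parental CHO cells | Reagent: ATP | Compound dosing: Single nominal dose of 5.6 µM per compound | Detection: Intracellular calcium via Fluo-8 no-wash fluorescent dye | Read-out: % inhibition of ATP-induced calcium mobilization | Benchmarks: Low control ATP plus DMSO, high control DMSO only | Replicates: Singlicate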
GalR3 antagonist: blocks the human galanin receptor 3. inhibition, % at 3 µM. O60755. 360,000 tested, 0.44% active. AID 651719. HEK293 GalR3-CNG cAMP membrane potential fluorescence; galR3 body fused to GalR1 C-terminus;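 active means inhibition above the screen-wide average plus 3 SD, cut at about 13% in these data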;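 further: forskolin and galanin both at EC90 stimulate the cells; cAMP rise reported by CNG channel membrane potential dye signal; 0% = forskolin plus galanin with DMSO and 100% = forskolin alone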
GPR7 antagonist: antagonists of human GPR7 (neuropeptides B/W receptor 1); P48145; GPR7-expressing cells, fluorescence antagonist assay; inhibition, % at 4.4 µM; 290,000 tested, 1.1% active; in the data active means inhibition above about 16%, passing the limit was not always enough;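 further: cells stimulated with the agonist NPW; 0% = agonist with vehicle and 100% = vehicle without agonist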
Target sequence (P48145 whole entry, looked up): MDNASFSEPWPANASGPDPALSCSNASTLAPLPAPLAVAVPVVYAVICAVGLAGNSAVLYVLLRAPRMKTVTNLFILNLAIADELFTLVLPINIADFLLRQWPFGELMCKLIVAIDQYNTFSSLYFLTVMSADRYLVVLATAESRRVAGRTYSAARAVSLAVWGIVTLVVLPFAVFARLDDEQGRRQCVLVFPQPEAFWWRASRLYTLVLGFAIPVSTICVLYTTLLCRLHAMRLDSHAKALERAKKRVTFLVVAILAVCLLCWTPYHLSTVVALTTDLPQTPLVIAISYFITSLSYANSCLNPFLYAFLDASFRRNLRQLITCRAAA
OX1R antag-1: antagonists of human orexin 1 receptor | CHO/OX1R cells, Fluo-8 calcium fluorescence, orexin A | AID 434989 | 330,000 tested, 0.43% active | inhibition, % at 5 µM;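 active means inhibition above its plate's threshold, mean inhibition of all tested compounds on the plate plus 3 SD, cut at about 37% in these data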;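 further: 0% = orexin A challenge wells and 100% = SB-334867-A antagonist wells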
OX1R antag-2: antagonists of human orexin 1 receptor (OX1R). O43613. inhibition, % at 6.6 µM. OX1R-expressing cells, FRET antagonist read-out. 330,000 tested, 1.8% active. AID 485270; in the data active means inhibition mostly above about 38%, no sharp cut-off; inactive means mostly below about 40%;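 further: 0% = agonist challenge alone and 100% = reference antagonist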
OX1R Ca confirm: OX1R (human) antagonism, confirmed | inhibition, % at 5 µM | 1,100 tested, 38% active | CHO/OX1R cells, orexin A calcium Fluo-8 fluorescence | shares compounds with OX1R antag-1; in the data active means inhibition above about 29%;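 further: 0% = agonist challenge alone and 100% = reference antagonist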
CHO Ca triplic: counter-screen: parental CHO calcium response change, triplicate. shares compounds with OX1R antag-1. parental CHO-K1, ATP-induced calcium, Fluo-8 fluorescence. inhibition, % at 5.6 µM. 1,100 tested, 9.3% active. AID 492965;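 active means inhibition above a per-plate limit, the mean inhibition of that plate's test compounds plus 3 SD, cut at about 25% in these data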;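 further: 0% = ATP challenge with DMSO and 100% = DMSO without ATP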
OX1R HTRF confirm: confirmation of human orexin 1 receptor antagonists, HTRF format; shares compounds with OX1R antag-2; OX1R-expressing cells, HTRF antagonist assay; inhibition, % at 6.6 µM; 1,800 tested, 49% active; AID 492964; in the data active means inhibition above about 55%;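 further: CHO cells expressing OX1R stimulated with orexin A at about EC80; 0% = agonist challenge alone and 100% = reference antagonist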
CHO-K1 HTRF cnt: counter-screen for OX1R antagonists: effect in parental CHO-K1 cells; shares compounds with OX1R antag-2; AID 493232; inhibition, % at 6.6 µM; 1,800 tested, 48% active; HTRF counterscreen; in the data active means inhibition above about 17%;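 further: 0% = agonist challenge with vehicle and 100% = vehicle alone without agonist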
An asterisk follows results filed as active. This is a sample that favours compounds with a hit; in the whole collection about 3.1% have one here.

COC(=O)c1ccccc1NC(=O)CC(=O)Nc1ccccc1C(=O)OC was read as CHO parental Ca -19, GalR3 antagonist -7, GPR7 antagonist -1, OX1R antag-1 40, OX1R antag-2 79*, OX1R Ca confirm 56*, CHO Ca triplic -7, OX1R HTRF confirm 84* and CHO-K1 HTRF cnt 6.
`CCc1nnc2n1N=C(c1ccc(OC)cc1)CS2` gave CHO parental Ca -21, GalR3 antagonist -5, GPR7 antagonist -2, OX1R antag-1 -12 and OX1R antag-2 12.
Screening CC(=O)Nc1ccc(NC(=O)C(C)OC(=O)C(C)SCC(=O)Nc2ccc(F)cc2)cc1 (stereo unspecified) returned CHO parental Ca -4, GalR3 antagonist -3, OX1R antag-1 28, OX1R antag-2 89*, OX1R Ca confirm 46*, CHO Ca triplic -2, OX1R HTRF confirm 87* and CHO-K1 HTRF cnt -1.
O=C(Nc1ccc(Cl)cc1N1CCOCC1)C1CCCO1 (stereo unspecified) was read as CHO parental Ca -1, GalR3 antagonist 1, GPR7 antagonist -3, OX1R antag-1 -10 and OX1R antag-2 9.
`O=C(c1ccc([N+](=O)[O-])cc1)N1CCN(C(=O)C2CCCCC2)CC1` gave CHO parental Ca 0, GalR3 antagonist -1, GPR7 antagonist -8, OX1R antag-1 1 and OX1R antag-2 37.
CCSc1nnc(NC(=O)CSc2nc3c(c(=O)n2-c2ccccc2OC)SCC3)s1 was read as CHO parental Ca -13, GalR3 antagonist -8, GPR7 antagonist -8, OX1R antag-1 38, OX1R antag-2 36*, OX1R Ca confirm 28, CHO Ca triplic -4, OX1R HTRF confirm 76* and CHO-K1 HTRF cnt -1.
`COc1ccc(N(CC(=O)NCCc2cccc(C)c2)S(=O)(=O)c2c(C)noc2C)cc1` gave CHO parental Ca -23, GPR7 antagonist -7, OX1R antag-1 81*, OX1R antag-2 103*, OX1R Ca confirm 68*, CHO Ca triplic -10, OX1R HTRF confirm 91* and CHO-K1 HTRF cnt 5.
CCN(CC)c1ccc(/C=N/NC(=O)c2ccco2)c(O)c1 was read as CHO parental Ca 12, GalR3 antagonist -5, GPR7 antagonist -3, OX1R antag-1 36*, OX1R antag-2 68*, OX1R Ca confirm 73*, CHO Ca triplic 18, OX1R HTRF confirm 88* and CHO-K1 HTRF cnt 11.
Screening Cc1sc(NC(=O)C2CSC3(C)CCC(=O)N23)nc1-c1ccc(F)cc1 (stereo unspecified) returned CHO parental Ca -15, GalR3 antagonist -1, GPR7 antagonist -5, OX1R antag-1 -19 and OX1R antag-2 18.
COC(=O)CCS(=O)(=O)c1nc(-c2ccccc2)cc(C(F)(F)F)n1 was read as CHO parental Ca 6, GPR7 antagonist 15, OX1R antag-1 -2 and OX1R antag-2 19.
CCOc1ccc2nc(NC(=O)C3CCCN(S(=O)(=O)c4cccs4)C3)sc2c1 (stereo unspecified) was read as CHO parental Ca -15, GalR3 antagonist -6, GPR7 antagonist -16, OX1R antag-1 52*, OX1R antag-2 84*, OX1R Ca confirm 36*, CHO Ca triplic -9, OX1R HTRF confirm 62* and CHO-K1 HTRF cnt 8.
`O=C(Nc1ccc2nc(-c3cccs3)c(-c3cccs3)nc2c1)N1CCOCC1` gave CHO parental Ca -2, GalR3 antagonist -7, GPR7 antagonist -4, OX1R antag-1 21, OX1R antag-2 73*, OX1R Ca confirm 25, CHO Ca triplic 0, OX1R HTRF confirm 44 and CHO-K1 HTRF cnt 14.
Screening COc1ccc(NC(=O)c2cc(-c3ccc(OC)c(OC)c3)on2)cc1OC returned CHO parental Ca -11, GalR3 antagonist -2, GPR7 antagonist 2, OX1R antag-1 -17 and OX1R antag-2 14.

Compound activity as filed in PubChem.
